Assay outcomes (PubChem BioAssay)
The list is not random: actives were taken first. Their share in the collection is about 4.2%.
CHO parental Ca = signal in parental CHO cells, OX1R antagonist counter-screen; parental CHO-K1, ATP-induced calcium, Fluo-8 fluorescence; inhibition, % at 5.6 µM; 0.63% of 330,000 active; AID 463079;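 active means inhibition above that plate's mean sample inhibition plus 3 SD, cut at about 26% in these data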;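 further: 0% = ATP-challenged DMSO wells and 100% = DMSO wells without ATP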
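Material: parental CHO cells / Compound: single nominal dose of 5.6 µM per compound / Signal: Fluo-8 fluorescence / Replicates: singlicate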
GalR3 antagonist = antagonists of human GalR3; 0.44% of 360,000 active; HEK293 GalR3-CNG cAMP membrane potential fluorescence; galR3 body fused to GalR1 C-terminus; AID 651719; inhibition, % at 3 µM; O60755;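 active means inhibition above the screen-wide average plus 3 SD, cut at about 13% in these data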;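 further: forskolin and galanin both at EC90 stimulate the cells; cAMP rise reported by CNG channel membrane potential dye signal; 0% = forskolin plus galanin with DMSO and 100% = forskolin alone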
OX1R antag-1 = antagonists of human orexin 1 receptor; inhibition, % at 5 µM; 0.43% of 330,000 active; O43613; CHO/OX1R cells, Fluo-8 calcium fluorescence, orexin A;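 active means inhibition above its plate's threshold, mean inhibition of all tested compounds on the plate plus 3 SD, cut at about 37% in these data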;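 further: 0% = orexin A challenge wells and 100% = SB-334867-A antagonist wells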
Target sequence (O43613 whole entry, looked up): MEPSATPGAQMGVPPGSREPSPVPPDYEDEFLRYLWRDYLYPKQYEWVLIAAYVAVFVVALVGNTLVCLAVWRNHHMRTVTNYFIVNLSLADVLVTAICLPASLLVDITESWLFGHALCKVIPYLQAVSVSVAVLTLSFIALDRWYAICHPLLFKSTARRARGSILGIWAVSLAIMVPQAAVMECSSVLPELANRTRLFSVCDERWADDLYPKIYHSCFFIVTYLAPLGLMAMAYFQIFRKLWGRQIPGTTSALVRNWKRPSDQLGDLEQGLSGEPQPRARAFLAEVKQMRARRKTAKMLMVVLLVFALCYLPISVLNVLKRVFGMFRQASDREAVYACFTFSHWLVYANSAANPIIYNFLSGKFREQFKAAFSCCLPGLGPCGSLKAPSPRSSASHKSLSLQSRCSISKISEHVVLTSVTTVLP
TAAR1 antagonist = antagonists of human TAAR1; Q96RJ0; CHO RD-HGA16 TAAR1, Fluo-8 calcium fluorescence, antagonist; inhibition, % at 3 µM; 1.5% of 360,000 active; AID 624466;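 active means inhibition above a per-plate cutoff, the mean inhibition of test compounds on that plate plus 3 SD, cut at about 49% in these data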;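 further: 0% = DMSO plus EC80 beta-PEA response and 100% = DMSO alone without agonist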
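Test system: CHO RD-HGA16 cells bearing hTAAR1 | Reagent: β-PEA, EC80 | Compound dosing: 3 µM, single point | Schedule: Dye loading 75 min at 37 °C, then 30 min room temperature | Signal: Calcium fluorescence with Fluo-8 | Evaluation: Percent inhibition of PEA-evoked calcium signal, max/basal emission ratio | Control set: DMSO-only wells and EC80 β-PEA-stimulated wells | Repeats: Singlicate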
TAAR1 ag = agonists of human TAAR1. Q96RJ0. CHO RD-HGA16 TAAR1, Fluo-8 calcium fluorescence; vehicle wells 0%, saturating PEA agonist 100%. activation, % at 3 µM. 0.99% of 360,000 active;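 active means activation above the mean activation of all test compounds in the run plus 3 SD, cut at about 38% in these data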
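System: CHO-derived RD-HGA16 cells with stable Gα16 and human TAAR1 / Times: 17-24 h plating, Fluo-8 75 min 37 °C, 30 min RT / Technique: calcium-sensitive Fluo-8 signal, excitation 470-495, emission 515-575 nm / Measure: % activation relative to PEA EC100 response / Benchmarks: DMSO and PEA EC100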
OX1R antag-2 = blocks the human orexin 1 receptor; O43613; inhibition, % at 6.6 µM; AID 485270; OX1R-expressing cells, FRET antagonist read-out; 1.8% of 330,000 active; in the data active means inhibition mostly above about 38%, no sharp cut-off; inactive means mostly below about 40%;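 further: 0% = agonist challenge alone and 100% = reference antagonist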
* hit, by the source's call; · = not tested or not shown.

SMILES	CHO parental Ca	GalR3 antagonist	OX1R antag-1	TAAR1 antagonist	TAAR1 ag	OX1R antag-2
O=CN1CCCN(Cc2nc(Cc3ccccc3F)no2)CC1	-0.1	-4.1	-11.3	-6.3	1.8	1.0
Cc1cc(C)c(C#N)c(SCc2ccccc2)n1	-0.8	-3.9	-13.7	-27.4	0.0	21.2
COc1ccccc1-c1cccc(-c2nc(C(=O)Nc3nccs3)cc3c2[C@@H](CCO)N(C(=O)CC2CC2)C3)c1	·	-1.9	·	50.9*	11.1	·
O=[N+]([O-])c1ccc(Cl)c(/C=N/n2c(COc3ccccc3)n[nH]c2=S)c1	0.5	-0.9	22.7	16.8	-0.5	20.3
COc1ccc(Oc2c(Cl)cnn(-c3ccc(Cl)c(Cl)c3)c2=O)cc1	51.8*	-6.8	14.0	9.8	0.6	11.8
O=C(Nc1cccc(-c2cn3ccccc3n2)c1)c1cccc(Cl)c1	72.5*	-3.4	82.5*	21.4	24.6	92.6*
COc1ccc(CCNC(=O)c2ccc([N+](=O)[O-])cc2Cl)cc1OC	-12.4	1.9	4.3	-34.4	5.3	71.3*
COc1ccc(CNC(=O)c2cccc3c(-c4cccc(C(N)=O)c4)coc23)cc1OC	·	8.7	·	55.7*	21.0	·
NC(=O)c1cc([N+](=O)[O-])ccc1NCc1ccccn1	-1.4	-3.2	12.7	-2.4	11.3	24.5
Cn1c(CNC(=O)CCNC(=O)c2ccc(Br)cc2)cc(=O)n(C)c1=O	2.7	1.9	-5.1	-8.9	0.0	7.9
COc1ccccc1N1CCN(c2ccc3c(c2)S(=O)(=O)c2cccc(C(=O)NCC4CC4)c2C3=O)CC1	·	-4.6	·	53.8*	13.0	·
O=c1c2ccc(F)cc2sn1-c1ccccc1	·	-0.8	·	7.8	49.3*	·
O=C1c2ccccc2-n2c1nc1ccccc1c2=O	0.0	-7.2	12.5	5.1	1.0	53.5*
CC(NC(=O)c1ccc(Cl)cc1Cl)C(c1ccccc1)N1CCOCC1 (configuration not stated)	-5.7	-2.5	-7.3	-3.1	5.5	13.7
CC(=O)N1CCN(c2nc3ccc([N+](=O)[O-])cc3s2)CC1	15.1	-7.0	3.8	-1.6	0.8	54.4*
O=C(Nc1cccc(NC(=O)c2ccccc2Cl)c1)c1ccc([N+](=O)[O-])o1	17.6	-8.0	19.3	55.1*	17.3	40.8
C[C@H](CO)N1C[C@H](C)[C@H](CN(C)C(=O)Nc2ccc(F)cc2)Oc2c(NC(=O)c3ccc(-c4nccs4)cc3)cccc2C1=O	-32.0	-5.9	-6.2	54.0*	21.4	11.5
O=C1NC(=S)S/C1=C\C=C\c1ccc([N+](=O)[O-])o1	·	-6.2	·	72.3*	57.7*	·
O=C(c1ccc(Cl)c(Cl)c1)N1CCN(c2ccccn2)CC1	·	-9.5	·	10.4	3.8	·
Cc1ccc(NC(=O)CSc2ccc(C(N)=O)cc2[N+](=O)[O-])cc1	-2.8	-4.7	-23.4	6.1	1.5	21.1
COc1ccc(CN(C)C(=O)c2ccccc2Sc2ccccc2C#N)cc1OC	-14.3	-1.4	-32.2	41.5	9.2	35.8
Cc1cccc(NC(=S)NC(=O)CCc2ccccc2)c1C	-22.9	0.2	-27.9	32.4	12.6	15.9
CC(=O)NCC(=O)NC1(C(=O)NC2CCCC2)CCCCC1	-6.9	-4.3	-3.0	4.7	7.3	0.1
CNc1nc(NCc2cccc(OC)c2)c2sccc2n1	·	-9.4	·	20.8	26.7	·
Cc1ccc(CN(CC(=O)NCc2ccc3c(c2)OCO3)C(=O)c2csnn2)cc1	-7.1	-1.6	-45.7	24.6	-3.7	5.2
Cc1cc(C)c[n+](C2=C([O-])c3ccccc3C(=O)/C2=N\S(=O)(=O)c2cccs2)c1	3.1	-1.9	-5.4	-4.9	1.8	47.8
